Hits are enriched below; roughly 1.4% of the tested compounds scored in any of these assays.
CAL PDZ FP-1 = human CAL PDZ-peptide interaction inhibition. purified CAL PDZ, TMR-peptide fluorescence polarization, 1 h. inhibition, % at 20 µM. hit rate 0.02% among 330,000;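 active = highest replicate inhibition of at least 40%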;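 also: plate controls were DMSO neutral control wells for no effect and unlabeled competitor peptide control wells for full effect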
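Control set: unlabelled peptide and DMSO controls / Material: purified CerCALP PDZ construct / Timing: 1 h incubation at room temperature before polarization reading / Doses: 20 µM, one dose / Detection: fluorescence polarization (mP)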
CAL PDZ FP-2 = CAL PDZ (human) peptide binding inhibition. purified CAL PDZ, TMR-peptide fluorescence polarization, 1 h. inhibition, % at 24.9 µM. hit rate 0.92% among 300,000;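 active = mean inhibition of at least 30% with at least half of replicates also reaching 30%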;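 also: 0% = DMSO neutral control and 100% = excess unlabeled competitor peptide PRC23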
DYRK1A inh = blocks rat Dyrk1A kinase activity. inhibition, % at 12.5 µM. AID 504441. hit rate 0.43% among 310,000. Q63470. ADP-Glo luminescence, NFATc1 peptide; in the data active = inhibition above about 50%;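 also: plate controls were vehicle with enzyme for no effect and no enzyme for full effect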
ARNT TACC3 PPI = ARNT/TACC3 interaction disruption; Q9Y6A5; AlphaScreen His-ARNT PAS-B/GST-TACC3 binding, luminescence; TACC3 fragment carries E629A point mutation; inhibition, % at 9.99 µM; hit rate 0.66% among 390,000; AID 623870;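 active = mean inhibition of replicates at least 50% and at least half of replicates each reaching 50%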;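 also: 0% = complete ARNT plus TACC3 wells and 100% = ARNT alone without TACC3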
AlphaScreen ctr = AlphaScreen artifact in ARNT/TACC3 counter-screen | shares compounds with ARNT TACC3 PPI | His-ARNT PASB-GST AlphaScreen artifact counter-screen, luminescence | AC50, µM (doses to about 68 µM), for inactives: at the highest dose activity change, negative = signal decrease | hit rate 50% among 1,200 | AID 651705;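 active = every separate test run was called active for a drop in luminescence, with AC50 within twice the top valid dose, actives reach about 71 µM in these data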
* hit, by the source's call; · = no result given; + = active, no number; [ ] = remark or other dose.

SMILES | CAL PDZ FP-1 | CAL PDZ FP-2 | DYRK1A inh | ARNT TACC3 PPI | AlphaScreen ctr
C[C@H](CO)N1C[C@H](C)[C@@H](CN(C)C)Oc2ncc(-c3cccnc3)cc2C1=O | · | · | · | 1 | ·
C/C(=N\NC(=O)c1ccncc1)C12CC3CC(CC(C3)C1)C2 | -1 | -4 | -1 | 51* | 5%
CN1c2ccc(C3=CCCCC3)cc2[C@@H]2[C@@H](CCN2S(=O)(=O)c2ccccc2)[C@@H]1CO | · | · | · | -1 | ·
O=C(NCCCNCCCNC(=O)c1ccc(/C=N/O)nc1)c1ccc(/C=N/O)nc1 | 0 | · | 6 | 56* | 66µM*
O=C(O)CCNc1cc(N2CCN(C(=O)c3ccco3)CC2)c2noc3c2c1C(=O)c1ccccc1-3 | -3 | -18 | 15 | 53* | 19µM*
O=C(NNc1ccccn1)C(=O)NNS(=O)(=O)c1ccc(Cl)cc1 | -3 | · | -16 | 58* | -6%
COc1cc2ncnc(NCCCN3CCOCC3)c2cc1OC | -2 | 4 | 0 | -4 | ·
O=C1CCN(Cc2ccccc2)C=C1c1ccc(C(F)(F)F)cc1 | 0 | -3 | · | + | -18%
C[C@H](CO)N1C[C@H](C)[C@H](CN(C)C(=O)NC2CCCCC2)Oc2ccc(NS(=O)(=O)c3cccs3)cc2CC1=O | · | · | · | 59* | 0%[42 µM]
COCCNC(=O)c1cc2c(-c3ccccc3F)nn(C)c2s1 | -2 | -2 | 16 | 7 | ·
O=C(ON=C1CCSCC1)c1ccccc1 | -2 | -5 | 0 | · | ·
CCCCn1c(NCc2ccccc2O)nc2ccccc21 | -1 | -2 | -3 | -6 | ·
C[C@H]1CN([C@@H](C)CO)C(=O)Cc2cc(NC(=O)Nc3cccc4ccccc34)ccc2O[C@H]1CN(C)CC1CCCCC1 | · | · | · | 52* | -31%[42 µM]
C[C@H]1CN([C@@H](C)CO)C(=O)c2cccc(NC(=O)c3cnccn3)c2O[C@H]1CN(C)C(=O)Nc1ccc(C(F)(F)F)cc1 | · | · | · | -1 | ·
Cc1cccc(N(CC(=O)NC2CCCC2)C(=O)CCCC(=O)Nc2ccccn2)c1 | -1 | 2 | -3 | -4 | ·
COCCn1c(SCC(=O)Nc2ccc3[nH]c(=O)[nH]c3c2)nc2ccccc2c1=O | 0 | -5 | 7 | -4 | ·
CCSc1nnc(NC(=O)C2CCCCC2C(=O)O)s1 (configuration not stated) | 0 | 3 | -4 | + | 0%
CC(NC(=O)COC(=O)c1ccc([N+](=O)[O-])o1)c1ccccc1 (configuration not stated) | 1 | -2 | 4 | 29* | 1%
O=C(CSc1ccc2nnc(-c3ccccn3)n2n1)NCC1CCCO1 (configuration not stated) | -1 | · | -2 | 56* | -16%
Cc1cc(NC(c2cccnc2)c2ccc3cccnc3c2O)no1 (configuration not stated) | 0 | -7 | 0 | 63* | 11µM*
COc1ccc(CN(C)C[C@@H]2Oc3ccc(NC(=O)Cn4cnnn4)cc3C(=O)N([C@@H](C)CO)C[C@H]2C)cc1 | · | · | · | 54* | -4%[42 µM]
O=C(CCN1C(=O)c2cccnc2C1=O)NC1CCCCCC1 | -1 | -2 | 1 | 59* | -13%
CC(C)NC(=O)N(C)C[C@H]1OCCCC[C@@H](C)Oc2ccc(NS(C)(=O)=O)cc2C(=O)N([C@@H](C)CO)C[C@H]1C | · | · | · | -3 | ·
O=C(Nc1ccc(Br)cn1)c1cccc(C(=O)Nc2ccc(Br)cn2)c1 | -1 | 0 | 1 | + | -1%
C[C@H](CO)N1C[C@H](C)[C@@H](CN(C)C(=O)C2CCCCC2)Oc2cc(-c3ccc(C(=O)N(C)C)cc3)ccc2S1(=O)=O | · | · | · | 16 | ·
O=C(NCCCn1ccnc1)C(=O)NCC1OCCCN1S(=O)(=O)c1ccccc1 (configuration not stated) | -1 | 1 | -3 | 40* | -11%
COc1cc(/C=N/NC(=O)c2cc(C3CC3)[nH]n2)cc(OC)c1OC | -3 | -14 | 23 | 4 | ·
Cc1ccc(-c2nc3ncccc3o2)cc1NC(=O)c1cc2ccccc2o1 | -3 | 1 | 5 | -6 | ·
c1ccc(N2CCN(Cc3cnc(N4CCOCC4)s3)CC2)cc1 | -1 | -2 | · | · | ·
CCC(C)(C(=O)NC1CCCC1)N(C(=O)CC1NC(=O)NC1=O)c1c(C)n(C)n(-c2ccccc2)c1=O (configuration not stated) | 0 | · | -6 | -3 | ·

Screening results (PubChem)
